For two compounds, Activity results are on record in ChEMBL document CHEMBL3044563, “Alternethanoxins A and B, polycyclic ethanones produced by Alternaria sonchi , potential mycoherbicides for Sonchus arvensis biocontrol” (2009).

In one assay the test system is Bacillus subtilis. The assay can be described thus: Antibacterial activity against Bacillus subtilis at 100 ug/disk. It counts as functional, organism-based. In short, it runs like this: (§1)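 Test organisms were S. cerevisiae (antifungal) and X. campestris, E. coli and B. subtilis (antibacterial). Compound applied to a disk at 100 μg per disk, following a previously described disk method.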

For another assay, the system named is Saccharomyces cerevisiae. As to the kind of experiment: Antifungal activity against Saccharomyces cerevisiae at 100 ug/disk. It counts as functional, organism-based. In short, it runs like this:
as §1

The subject of another assay is Xanthomonas campestris. The assay can be described thus: Antibacterial activity against Xanthomonas campestris at 100 ug/disk. It counts as functional, organism-based. The method in brief:
as §1

The next assay concerns Aegopodium podagraria. The assay can be described thus: Phytotoxicity against Aegopodium podagraria (bishop's weed) assessed as necrotic lesion diameter at 2 mg/mL at 24 degC measured after 2 days by leaf disk-puncture assay. It counts as functional. The method in brief:
(§2)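 Plants were raised in a greenhouse from underground shoot pieces or seeds. 10 mm disks were cut with a cork borer from well-expanded leaves, laid on moist filter paper and punctured centrally with a needle. Compound was predissolved in EtOH and diluted with water (final 5% v/v EtOH), and a 10 μL droplet was applied. Disks were incubated at 24 °C under a 12 h photoperiod, and necrotic lesion diameter (mm) was measured after 2 days.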

In a further assay the test system is Escherichia coli. As to the kind of experiment: Antibacterial activity against Escherichia coli at 100 ug/disk. It is filed as functional, organism-based. The method in brief:
as §1

Another assay deals with Phleum pratense. The assay can be described thus: Phytotoxicity against Phleum pratense (timothy grass) assessed as necrotic lesion diameter at 2 mg/mL at 24 degC measured after 2 days by leaf disk-puncture assay. It counts as functional. In short, it runs like this: as §2
The next assay concerns Convolvulus arvensis. As to the kind of experiment: Phytotoxicity against Convolvulus arvensis assessed as necrotic lesion diameter at 2 mg/mL at 24 degC measured after 2 days by leaf disk-puncture assay. It counts as functional. The method in brief:
as §2

In a further assay the test system is Taraxacum officinale. As to the kind of experiment: Phytotoxicity against Taraxacum officinale (dandelion) assessed as necrotic lesion diameter at 2 mg/mL at 24 degC measured after 2 days by leaf disk-puncture assay. It is filed as functional. The method in brief: as §2
Assay [1] has as its system Sonchus arvensis. The assay can be described thus: Phytotoxicity against Sonchus arvensis (field sow-thistle) assessed as necrotic lesions at 2 mg/mL at 24 degC measured after 2 days by leaf disk-puncture assay. It is filed as functional. The method in brief:
as §2

In a further assay the test system is Amaranthus retroflexus. The assay can be described thus: Phytotoxicity against Amaranthus rethroflexus assessed as necrotic lesion diameter at 2 mg/mL at 24 degC measured after 2 days by leaf disk-puncture assay. It is filed as functional. In short, it runs like this: as §2
For a further assay, the system named is Calendula officinalis. The assay can be described thus: Phytotoxicity against Calendula officinalis assessed as necrotic lesion diameter at 2 mg/mL at 24 degC measured after 2 days by leaf disk-puncture assay. It is filed as functional. In short, it runs like this: as §2
In a further assay the test system is Cirsium arvense. As to the kind of experiment: Phytotoxicity against Cirsium arvense (Canada thistle) assessed as necrotic lesion diameter at 2 mg/mL at 24 degC measured after 2 days by leaf disk-puncture assay. It counts as functional. The method in brief: as §2
Assay [2] deals with Sonchus arvensis. The assay can be described thus: Phytotoxicity against Sonchus arvensis (field sow-thistle) assessed as necrotic lesion diameter at 4 mg/mL at 24 degC measured after 2 days by leaf disk-puncture assay. It is filed as functional. In short, it runs like this: as §2
The subject of another assay is Elymus repens. As to the kind of experiment: Phytotoxicity against Elymus repens (couch grass) assessed as necrotic lesion diameter at 2 mg/mL at 24 degC measured after 2 days by leaf disk-puncture assay. It counts as functional. In short, it runs like this: as §2
Assay [3] has as its system Sonchus arvensis. The assay can be described thus: Phytotoxicity against Sonchus arvensis (field sow-thistle) assessed as necrotic lesions at 1 mg/mL at 24 degC measured after 2 days by leaf disk-puncture assay. It counts as functional. The method in brief: as §2

Active and inactive are the calls of the source. The calls are words filed in the database; no cut-off is given here.

As to `COc1ccc2oc3c(C(C)=O)cc(O)c4c3c2c1[C@@H](O)O4` [ALTERNETHANOXIN B], the result in the assay on Bacillus subtilis, with Saccharomyces cerevisiae, in the assay on Xanthomonas campestris and in the assay on Escherichia coli was inactive. The Activity in the assay on Aegopodium podagraria, in the assay with Phleum pratense, in the assay on Convolvulus arvensis, in the assay on Taraxacum officinale, with Amaranthus retroflexus and with Calendula officinalis was 1 mm each time. Further, the Activity in the assay with Cirsium arvense turned out to be 1 mm; in the assay on Sonchus arvensis [2], 2 mm; in the assay on Elymus repens it was 1 mm. Besides, in the assay on Sonchus arvensis [1], the outcome was Active.
Consider `COc1cccc2c1[C@H](O)Oc1c(O)cc(C(C)=O)c(O)c1-2` [ALTERNETHANOXIN A], for which the result in the assay with Sonchus arvensis [3] was Active. Further, the result in the assay with Bacillus subtilis, with Saccharomyces cerevisiae, in the assay with Xanthomonas campestris and in the assay on Escherichia coli was inactive. Moreover, the Activity in the assay with Aegopodium podagraria, with Phleum pratense, in the assay with Convolvulus arvensis, in the assay with Taraxacum officinale, in the assay with Amaranthus retroflexus and in the assay on Calendula officinalis was 1 mm throughout. Moreover, the values for the Activity in the assay on Cirsium arvense, in the assay with Sonchus arvensis [2] and in the assay on Elymus repens were 1 mm, 4 mm and 1 mm, respectively.
